Results collected from several papers.
Compare with care: the assays were run in different laboratories.
Target: Serine/threonine-protein kinase D1 (PRKD1, Homo sapiens, UniProt Q15139)
Sequence (Q15139 1-912, as in one of the studies): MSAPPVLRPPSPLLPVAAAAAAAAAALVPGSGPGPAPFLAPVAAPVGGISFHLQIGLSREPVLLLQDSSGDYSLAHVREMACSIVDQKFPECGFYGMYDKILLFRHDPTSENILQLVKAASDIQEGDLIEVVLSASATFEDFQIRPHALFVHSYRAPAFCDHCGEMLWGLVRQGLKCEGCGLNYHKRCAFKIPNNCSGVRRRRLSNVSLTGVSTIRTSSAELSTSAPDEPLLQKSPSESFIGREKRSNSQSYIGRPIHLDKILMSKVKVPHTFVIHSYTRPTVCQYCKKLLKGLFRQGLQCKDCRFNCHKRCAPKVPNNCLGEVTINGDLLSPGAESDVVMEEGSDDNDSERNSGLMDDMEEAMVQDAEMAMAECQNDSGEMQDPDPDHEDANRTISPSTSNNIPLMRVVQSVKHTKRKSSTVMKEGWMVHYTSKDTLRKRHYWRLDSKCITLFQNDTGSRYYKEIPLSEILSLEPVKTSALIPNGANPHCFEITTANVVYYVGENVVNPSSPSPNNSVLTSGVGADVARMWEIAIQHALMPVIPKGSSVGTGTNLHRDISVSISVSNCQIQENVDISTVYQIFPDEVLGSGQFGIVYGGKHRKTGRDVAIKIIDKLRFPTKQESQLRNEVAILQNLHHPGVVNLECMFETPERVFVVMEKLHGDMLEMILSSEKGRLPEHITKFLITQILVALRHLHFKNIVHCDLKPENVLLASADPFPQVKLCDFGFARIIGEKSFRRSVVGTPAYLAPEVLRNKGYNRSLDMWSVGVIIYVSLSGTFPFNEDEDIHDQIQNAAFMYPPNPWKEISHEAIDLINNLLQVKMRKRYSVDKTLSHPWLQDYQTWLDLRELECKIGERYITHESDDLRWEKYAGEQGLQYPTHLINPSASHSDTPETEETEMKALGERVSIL

| SMILES | observed | technique | tested at | remaining binding [%] |
| --- | --- | --- | --- | --- |
| FC(F)(F)Oc1cccc(-c2cnc3ccc(-c4ccncc4)nn23)c1 | cell-free assay | competition with immobilised ligand | 5 µM | 100 |
| C[C@@]1(Cc2ccc(C#N)cc2)C(=O)N(c2cc(Cl)cc(Cl)c2)c2ncc(C(=O)NC3(c4nc(C5CCC5)no4)CC3)n21 | cell-free assay | competition with immobilised ligand | 1 µM | 86 |
| CC1CCCN1c1nccc(-c2cnn3ncccc23)n1 (stereo not drawn) | binding |  | 1 µM | 100 |
| O=C(NCCCN1CCOCC1)c1ccc(Nc2nccc(-c3cc4ccccc4s3)n2)cc1 | binding | competition with immobilised ligand | 1 µM | 47 |
| CN(C)c1nccc(-c2cnc3ncccn23)n1 | binding |  | 1 µM | 61 |
| CN([C@@H]1CCc2c(CC(=O)O)c3cc(S(C)(=O)=O)ccc3n2C1)S(=O)(=O)c1ccc(F)cc1 | cell-free assay | competition with immobilised ligand | 1 µM | 75 |
| CN(C)c1ncc(F)c(-c2cnn3ncccc23)n1 | binding |  | 1 µM | 100 |
| C[C@@H](c1ccc(-n2cnc3c(N)ncnc32)cc1)N1CCc2nn(C)c(Cc3ccccc3)c2C1=O | binding | competition with immobilised ligand | 0.1 µM | 48 |
| O=C(NCCCN1CCOCC1)c1ccc(Nc2ncc(Cl)c(-c3ccc(Cl)s3)n2)cc1 | binding | competition with immobilised ligand | 1 µM | 30 |
| c1cncc(-c2cccc(Nc3nccc(NC4CCCCC4)n3)c2)c1 | binding | competition with immobilised ligand | 10 µM | 11 |
| CC1=C(C#N)C(c2ccc3c(c2)c(NC(=O)c2ccccc2C)nn3C)C(C#N)=C(C)N1 | cell-free assay | competition with immobilised ligand | 1 µM | 92 |
| Cc1cnn2ncc(-c3ccnc(N(C)C)n3)c2c1 | binding |  | 1 µM | 95 |
| CCN1CCN(Cc2ccc(C(=O)Nc3ccc(C)c(Oc4ccc5c(c4)CC(=O)N5)c3)cc2C(F)(F)F)CC1 | binding | competition with immobilised ligand | 1 µM | 96 |
| O=S(=O)(NC1CCC(c2cc(F)ccc2F)(S(=O)(=O)c2ccc(Cl)cc2)CC1)C(F)(F)F (stereo not drawn) | cell-free assay | competition with immobilised ligand | 1 µM | 100 |
| O=C(Nc1c[nH]nc1C(=O)NC1CCNCC1)c1cc(F)cc(F)c1 | binding | competition with immobilised ligand | 1 µM | 94 |
| COc1cnc(Nc2cccc(S(N)(=O)=O)c2)nc1N1CCN(c2ccccc2)CC1 | binding | competition with immobilised ligand | 1 µM | 100 |
| CO[C@@H](C)c1c(Nc2ccc([C@H](N(C)C(=O)C3CCS(=O)(=O)CC3)C(F)(F)F)cc2)cnc2cc(Cl)nn12 | cell-free assay | competition with immobilised ligand | 1 µM | 100 |
| N[C@H]1CCN(c2nccc(-c3cnn4ncccc34)n2)C1 | binding |  | 1 µM | 65 |
| CS(=O)(=O)N1CCCC(NC(=O)[C@H](CCC2CCCCC2)NC(=O)c2ccc(CNC(=O)c3cnc4ccccn34)cc2)C1 (stereo partly drawn) | cell-free assay | competition with immobilised ligand | 0.1 µM | 93 |
| CN(c1nccc(-c2cnn3ncccc23)n1)C1CC1 | binding |  | 1 µM | 100 |
| Nc1ncc2c(n1)-c1c([nH]c3ccc(C#CC4CC4)cc13)CCCC2 | binding | competition with immobilised ligand | 1 µM | 100 |
